Measured values reported in ChEMBL document CHEMBL3259576, “Design and Evaluation of ω-Hydroxy Fatty Acids Containing α-GalCer Analogues for CD1d-Mediated NKT Cell Activation” (ACS Med Chem Lett, 2014).
Activity calls are given as the source filed them.

What was measured:
RBL = assay: Stimulation of mouse CD1d-mediated IL-2 production in DN32.D3 hybridoma cells co-cultured with mouse CD1d transfected RBL cells measured at 32 to 500 ng/ml after 16 hrs by ELISA
Mus musculus [1] = species: Mus musculus; assay: Stimulation of mouse CD1d-mediated IFN-gamma production in C57BL/6 mouse splenocytes measured at 32 ng/ml after 72 hrs by ELISA; type: cell-based
In short: (§1)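 Mouse splenocytes were treated individually with glycolipid and cultured for 72 h. IFN-γ and IL-4 in the culture were then measured. Results are expressed as relative activity, as means ±SD of triplicates, from one representative of two independent experiments.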

Mus musculus [2] = species: Mus musculus; assay: Stimulation of mouse CD1d-mediated IL-4 production in mouse splenocytes measured at 32 ng/ml after 72 hrs by ELISA; type: cell-based
In short: as §1

Mus musculus [3] = assay: In vivo stimulation of mouse CD1d-mediated peak IFN-gamma production in C57BL/6 mouse serum measured at 0.5 ug, iv after 12 hrs by ELISA; type: functional, organism-based
Mus musculus [4] = assay: In vivo stimulation of mouse CD1d-mediated peak IL4 production in C57BL/6 mouse serum measured at 0.5 ug, iv after 2 hrs by ELISA; type: functional, organism-based

Measured: Activity

CCCCCCCCCCCCCC[C@@H](O)[C@@H](O)[C@H](CO[C@H]1O[C@H](CO)[C@H](O)[C@H](O)[C@H]1O)NC(=O)CCCCCCCCCCCO
active: RBL | Mus musculus [1] | Mus musculus [2]

CCCCCCCCCCCCCC[C@@H](O)[C@@H](O)[C@H](CO[C@H]1O[C@H](CO)[C@H](O)[C@H](O)[C@H]1O)NC(=O)CCCCCCCCCCC
active: RBL | Mus musculus [1] | Mus musculus [2]

CCCCCCCCCCCCCC[C@@H](O)[C@@H](O)[C@H](CO[C@H]1O[C@H](CO)[C@H](O)[C@H](O)[C@H]1O)NC(=O)CCCCCCCCCC
active: RBL | Mus musculus [1] | Mus musculus [2]

CCCCCCCCCCCCCCCCCCCCCCCCCC(=O)N[C@@H](CO[C@H]1O[C@H](CO)[C@H](O)[C@H](O)[C@H]1O)[C@H](O)[C@H](O)CCCCCCCCCCCCCC
active: all assays above

CCCCCCCCCCCCCC[C@@H](O)[C@@H](O)[C@H](CO[C@H]1O[C@H](CO)[C@H](O)[C@H](O)[C@H]1O)NC(=O)CCCCCCCCCCCCCCCO
active: Mus musculus [1] | Mus musculus [2]

CCCCCCCCCCCCCC[C@@H](O)[C@@H](O)[C@H](CO[C@H]1O[C@H](CO)[C@H](O)[C@H](O)[C@H]1O)NC(=O)CCCCCCCCCCO
active: all assays above
